Assay results as given in ChEMBL document CHEMBL3351978, “Optimization of 1,2,4-Triazolopyridines as Inhibitors of Human 11β-Hydroxysteroid Dehydrogenase Type 1 (11β-HSD-1)” (ACS Med Chem Lett, 2014).
Converted amounts (≈) assume the structure as drawn. The source made the active and inactive calls. The rule behind the calls is not given here.

Legend:
[1] = system: HEK293-EBNA; experiment: Inhibition of cynomolgus monkey recombinant 11beta-HSD-1 expressed in HEK293 EBNA cells using [3H]-cortisone and NADPH by scintillation proximity assay; assay type: cell-based; conditions: Macaca fascicularis
[2] = Tmax in Balb/C mouse at 3.5 mg/kg, po; assay type: ADME, organism-based; set-up: dose 3.5 mg/kg, route oral; conditions: in vivo
How it was run: (§1)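 Male Balb/C mice were given a single oral dose of 3.5 mpk in 0.5% methocel/0.1% Tween-80 in water.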

[3] = Stability in mouse microsomes assessed as parent compound remaining after 30 mins; assay type: ADME, Microsome; conditions: read-out: Stability
[4] = Stability in rat microsomes assessed as parent compound remaining after 30 mins; assay type: ADME, Microsome; conditions: read-out: Stability
[5] = Solubility at pH 7.4; assay type: physicochemical; conditions: buffer
[6] = AUC (0 to 8 hrs) in Balb/C mouse at 3.5 mg/kg, po; assay type: ADME, organism-based; set-up: time < 8 hr, dose 3.5 mg/kg, route oral; conditions: plasma; how it was run: as §1
[7] = Cmax in Balb/C mouse at 3.5 mg/kg, po; assay type: ADME, organism-based; set-up: dose 3.5 mg/kg, route oral; conditions: in vivo; how it was run: as §1
[8] = Stability in human microsomes assessed as parent compound remaining after 30 mins; assay type: ADME, Microsome; conditions: read-out: Stability
[9] = Stability in […] monkey microsomes assessed as parent compound remaining after 30 mins; assay type: ADME, Macaca fascicularis, Microsome; conditions: read-out: Stability

| Compound | inhibition [1] | also measured |
| --- | --- | --- |
| Clc1ccc(C2(c3nnc4c(OCC5CC5)cccn34)CC2)cc1 | Active | – |
| Clc1ccc(C2(c3nnc4c(OC5CCCCC5)cccn34)CC2)cc1 | inactive | – |
| Clc1ccc(C2(c3nnc4c(C5CCC5)cccn34)CC2)cc1 | Active | – |
| Clc1ccc(C2(c3nnc4c(OC5CCOCC5)cccn34)CC2)cc1 | Active | – |
| Cc1cccn2c(C3(c4ccc(Cl)cc4)CC3)nnc12 | Active | – |
| Clc1ccc(C2(c3nnc4c(C5CC5)cccn34)CC2)cc1 | Active | Tmax [2]: 1 h; remaining at 0.5 h [3]: 100%; remaining at 0.5 h [4]: 100%; solubility [5]: 76 µg/mL (≈ 245 µM); AUC(0-t) at 8 h [6]: 5.6 µM·h; Cmax [7]: 2500 nM; remaining at 0.5 h [8]: 100%; remaining at 0.5 h [9]: 100% |
| CC(C)c1cccn2c(C3(c4ccc(Cl)cc4)CC3)nnc12 | Active | – |
| Clc1ccc(C2(c3nnc4c(OC5CCC5)cccn34)CC2)cc1 | Active | – |
